Data taken from ChEMBL document CHEMBL4017514, “Discovery of Novel Macrocyclic Hedgehog Pathway Inhibitors Acting by Suppressing the Gli-Mediated Transcription” (J Med Chem, 2017).
Activity calls are given as the source filed them. The calls are words filed in the database; no cut-off is given here.

Assays:
Assay type in all cases: cell-based
[1] = Inhibition of hedgehog signaling pathway in mouse Light2 cells in Shh conditioned medium by Gli-luciferase reporter gene assay
Summary of the method: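 Light II cells (NIH-3T3 stably transfected with Gli-responsive firefly luciferase and Renilla expression vector) stimulated with ShhN conditioned medium. This medium was collected from ShhN-transfected HEK293 cells kept in 0.1% FBS. Firefly luciferase normalized to Renilla. IC50 given as mean ± SD (nM) from three separate experiments.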

[2] = species on record: Mus musculus; assay: Inhibition of hedgehog signaling pathway in mouse Light2 cells in Shh conditioned medium at 1 uM by Gli-luciferase reporter gene assay relative to control
[3] = species on record: Homo sapiens; assay: Inhibition of TNFalpha-induced NFkappaB activation in HEK293 cells at 20 uM after 24 hrs by dual luciferase reporter gene assay; details: 1 uM, in the assay text read “1 uM” for “20 uM”
Summary of the method: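 HEK293 cells carrying NF-κB firefly reporter plus Renilla, stimulated with TNF-α and treated for 24 h. Cells lysed for dual luciferase assay, firefly signal normalized to Renilla. Data given as mean ± SD.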

[4] = species on record: Homo sapiens; assay: Inhibition of PGE2-stimulated TCF/LEF activity in human LS174T cells at 20 uM measured after 6 hrs by dual luciferase reporter gene assay
Summary of the method: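 LS174T cells carrying TCF/LEF reporter, stimulated with PGE2 and treated for 6 h. Dual luciferase read-out, firefly normalized to Renilla. Data given as mean ± SD.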

Row | Compound | IC50 ([1]; Mus musculus) [nM] | inhibition [2] [%] | inhibition [3] | inhibition [4] | IC50 [1] [nM]
1 | COc1ccc(CN2C[C@@H]3CCN(S(=O)(=O)C4CCCCC4)C[C@@H]3Oc3c(NC(=O)C4CC4)cccc3C2=O)cc1 (racemic) | > 1000 | 42 | – | – | –
2 | COc1ccc(CN2CC3CN(C(=O)Nc4ccc(C(F)(F)F)cc4)CCC3Oc3c(NC(=O)C4CC4)cccc3C2=O)cc1 (racemic) | > 1000 | 68 | – | – | –
3 | COc1ccc(CN2C[C@@H]3CN(S(=O)(=O)c4ccc(Cl)cc4)CC[C@@H]3Oc3ccc(NC(=O)C4CC4)cc3CC2=O)cc1 (racemic) | > 1000 | 36 | – | – | –
4 | COc1ccc(CN2C[C@@H]3CCN(S(=O)(=O)c4ccc(NC(C)=O)cc4)C[C@@H]3Oc3c(NC(=O)C4CC4)cccc3C2=O)cc1 (racemic) | 42 | 105 | – | – | –
5 | COc1ccc(CN2C[C@@H]3CN(S(=O)(=O)c4ccn(C)n4)CC[C@@H]3Oc3ccc(NC(=O)C4CC4)cc3CC2=O)cc1 (racemic) | > 1000 | – | – | – | –
6 | Cc1ccc(S(=O)(=O)/C=C/C#N)cc1 | – | – | Active | – | –
7 | O=C(Nc1cccc2c1O[C@H]1CN(S(=O)(=O)c3ccc(Cl)cc3)CC[C@H]1CN(CCO)C2=O)C1CC1 (racemic) | > 1000 | 25 | – | – | –
8 | C[C@H](CO)N1CC2CCN(S(=O)(=O)c3ccc(Cl)cc3)CC2Oc2c(NC(=O)C3CC3)cccc2C1=O (stereo partly drawn) [listing 1 of 2 here] | – | 34 | – | – | –
9 | O=C(Nc1cccc2c1O[C@H]1CN(S(=O)(=O)c3ccc(Cl)cc3)CC[C@H]1CN(Cc1cccnc1)C2=O)C1CC1 (racemic) | > 1000 | 28 | – | – | –
10 | COc1ccc(CN2C[C@@H]3CCN(S(=O)(=O)c4ccn(C)n4)C[C@@H]3Oc3ccc(NC(=O)C4CC4)cc3CC2=O)cc1 (racemic) | > 1000 | 16 | – | – | –
11 | COc1ccc(CN2C[C@@H]3CCN(S(=O)(=O)c4ccc(Cl)cc4)C[C@@H]3Oc3c(NC(=O)C4CC4)cccc3C2=O)cc1 (racemic) | 304 | 97 | – | – | –
12 | Cn1ccc(S(=O)(=O)N2CCN3C(=O)c4cccc(NC(=O)C5CC5)c4OCC3C2)n1 (stereo not drawn) | > 1000 | 58 | – | – | –
13 | COc1ccc(CN2C[C@@H]3CCN(S(C)(=O)=O)C[C@@H]3Oc3c(NC(=O)C4CC4)cccc3C2=O)cc1 (racemic) | > 1000 | 45 | – | – | –
14 | COc1ccc(CN2C[C@@H]3CCN(S(=O)(=O)c4ccn(C)n4)C[C@@H]3Oc3c(NC(=O)C4CC4)cccc3C2=O)cc1 (racemic) | 94 | 74 | – | – | –
15 | COc1ccc(CN2C[C@@H]3CCN(S(=O)(=O)c4ccc(OC)c(OC)c4)C[C@@H]3Oc3c(NC(=O)C4CC4)cccc3C2=O)cc1 (racemic) | > 1000 | 54 | – | – | –
16 | COc1ccc(CN2C[C@@H]3CCN(C(=O)Nc4ccc(C(F)(F)F)cc4)C[C@@H]3Oc3c(NC(=O)C4CC4)cccc3C2=O)cc1 (racemic) | 292 | 100 | – | – | –
17 | CN1CCC(N2C[C@@H]3CCN(S(=O)(=O)c4ccc(Cl)cc4)C[C@@H]3Oc3c(NC(=O)C4CC4)cccc3C2=O)CC1 (racemic) | 344 | 61 | – | – | –
18 | COc1ccc(CN2C[C@@H]3CN(S(=O)(=O)c4ccn(C)n4)CC[C@@H]3Oc3c(NC(=O)C4CC4)cccc3C2=O)cc1 (racemic) | 145 | 87 | – | – | –
19 | C[C@H](CO)N1CC2CCN(S(=O)(=O)c3ccc(Cl)cc3)CC2Oc2c(NC(=O)C3CC3)cccc2C1=O (stereo partly drawn) [listing 2 of 2 here] | > 1000 | – | – | – | –

Row | Compound | IC50 ([1]; Mus musculus) [nM] | inhibition [2] [%] | inhibition [3] | inhibition [4] | IC50 [1] [nM]
20 | COc1ccc(CN2C[C@@H]3CCN(S(=O)(=O)c4ccc(Cl)cc4)C[C@@H]3Oc3ccc(NC(=O)C4CC4)cc3CC2=O)cc1 (racemic) | 502 | 60 | – | – | –
21 | COc1ccc(CN2C[C@@H]3CN(S(=O)(=O)c4ccc(Cl)s4)CC[C@@H]3Oc3ccc(NC(=O)C4CC4)cc3CC2=O)cc1 (racemic) | 1620 | 65 | – | – | –
22 | COc1ccc(CN2CC3CN(S(=O)(=O)c4ccc(NC(C)=O)cc4)CCC3Oc3c(NC(=O)C4CC4)cccc3C2=O)cc1 (racemic) | 773 | 82 | – | – | –
23 | COc1ccc(CN2CC3CN(S(=O)(=O)c4ccc(Cl)cc4Cl)CCC3Oc3c(NC(=O)C4CC4)cccc3C2=O)cc1 (racemic) | 33 | 107 | – | – | –
24 | O=S(=O)(NCCNC/C=C/c1ccc(Br)cc1)c1cccc2cnccc12 | – | – | – | Active | –
25 | COc1ccc(CN2C[C@H]3CN(S(=O)(=O)c4ccc(Cl)cc4)CC[C@H]3Oc3c(NC(=O)C4CC4)cccc3C2=O)cc1 | 200 | 92 | – | – | –
26 | COc1ccc(CN2CC3CN(C(=O)Nc4ccc(F)cc4F)CCC3Oc3c(NC(=O)C4CC4)cccc3C2=O)cc1 (racemic) | 540 | 87 | – | – | –
27 | O=C(Nc1cccc2c1OCC1CN(S(=O)(=O)c3ccc(Cl)s3)CCN1C2=O)C1CC1 (stereo not drawn) | 482 | 80 | – | – | –
28 | O=C(Nc1cccc2c1O[C@H]1CN(S(=O)(=O)c3ccc(Cl)cc3)CC[C@H]1CN(CCO)C2=O)C1CCCCC1 (racemic) | > 1000 | 32 | – | – | –
29 | O=C(Nc1cccc2c1OCC1CN(S(=O)(=O)c3ccc(Cl)cc3)CCN1C2=O)C1CC1 (stereo not drawn) | > 1000 | 35 | – | – | –
30 | COc1ccc(CN2C[C@@H]3CCN(C(=O)Nc4ccc(F)cc4F)C[C@@H]3Oc3c(NC(=O)C4CC4)cccc3C2=O)cc1 (racemic) | 26 | 100 | – | – | –
31 | COc1ccc(CN2C[C@@H]3CN(S(=O)(=O)c4ccc(Cl)s4)CC[C@@H]3Oc3c(NC(=O)C4CC4)cccc3C2=O)cc1 (racemic) | 46 | 108 | – | – | –
32 | COc1ccc(CN2C[C@@H]3CCN(S(=O)(=O)N4CCN(C)CC4)C[C@@H]3Oc3c(NC(=O)C4CC4)cccc3C2=O)cc1 (racemic) | > 1000 | 45 | – | – | –
33 | COc1ccc(CN2C[C@@H]3CCN(S(=O)(=O)c4ccc(Cl)s4)C[C@@H]3Oc3c(NC(=O)C4CC4)cccc3C2=O)cc1 (racemic) | 167 | 113 | – | – | –
34 | COc1ccc(CN2C[C@@H]3CN(S(=O)(=O)c4ccc(Cl)cc4)CC[C@@H]3Oc3c(NC(=O)C4CC4)cccc3C2=O)cc1 [listing 1 of 2 here] | – | – | – | – | 12
35 | COc1ccc(CN2C[C@@H]3CN(S(=O)(=O)c4ccc(Cl)cc4)CC[C@@H]3Oc3c(NC(=O)C4CC4)cccc3C2=O)cc1 [listing 2 of 2 here] | – | 117 | – | – | –
36 | COc1ccc(CN2C[C@@H]3CCN(S(=O)(=O)c4ccc(Cl)cc4Cl)C[C@@H]3Oc3c(NC(=O)C4CC4)cccc3C2=O)cc1 (racemic) | 766 | 102 | – | – | –
37 | C[C@H](CO)N1CC2CCN(S(=O)(=O)c3ccc(Cl)cc3)CC2Oc2c(NC(=O)C3CC3)cccc2C1=O (single isomer, unassigned; (+)) | – | 40 | – | – | –
38 | COc1ccc(CN2C[C@@H]3CCN(C(=O)c4ccc(Cl)cc4)C[C@@H]3Oc3c(NC(=O)C4CC4)cccc3C2=O)cc1 (racemic) | > 1000 | 22 | – | – | –
